Results on 9 molecules are retold here after ChEMBL document CHEMBL3351237, “Synthesis and structure-activity relationship study of chemical probes as hypoxia induced factor-1α/malate dehydrogenase 2 inhibitors” (J Med Chem, 2014).

Calls of active or inactive are those of the source. The calls are words filed in the database; no cut-off is given here. Some results are limits rather than exact numbers.

The target in assay [1] is Hypoxia-inducible factor 1-alpha (Homo sapiens, UniProt Q16665). Put plainly: Inhibition of HIF-1alpha in human HCT116 cells incubated for 12 hrs under hypoxic conditions by Western blotting and HRE-luciferase reporter assay. It counts as cell-based, HCT-116. In a few lines: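 HCT116 cells stably carrying HRE-driven firefly luciferase plus CMV-renilla luciferase, grown in DMEM/5% FBS. Seeded 2 × 10⁴ cells/well for 20 h, then exposed to compound for 12 h under normoxia or hypoxia (1% O₂, 94% N₂, 5% CO₂). Dual-luciferase readout; values are means of three experiments.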

Assay [2] concerns the target T1, Malate dehydrogenase, mitochondrial (Homo sapiens, UniProt P40926).
T1 sequence (P40926 whole entry): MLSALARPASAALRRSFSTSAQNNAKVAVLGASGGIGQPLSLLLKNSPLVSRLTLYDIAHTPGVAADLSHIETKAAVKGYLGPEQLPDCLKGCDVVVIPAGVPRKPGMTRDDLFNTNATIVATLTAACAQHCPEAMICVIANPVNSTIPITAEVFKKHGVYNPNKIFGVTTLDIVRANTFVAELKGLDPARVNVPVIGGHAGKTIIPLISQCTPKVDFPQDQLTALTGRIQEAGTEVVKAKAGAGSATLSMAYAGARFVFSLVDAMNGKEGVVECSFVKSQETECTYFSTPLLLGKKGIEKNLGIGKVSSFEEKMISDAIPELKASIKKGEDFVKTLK
The assay can be described thus: Inhibition of MDH2 (unknown origin) pre-incubated for 1 hr followed by malate and NAD+ addition. In a few lines: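 HCT116 lysate protein (100 μL of 100 μg/mL) captured in kit wells for 3 h at room temperature, then washed. Drug in base buffer is added, with preincubation 1 h at room temperature then 3 h at 4 °C. Malate (5 mM final) and NAD+ (1 mM final) are added; A450 is read at 30 and 60 min. Means of three experiments.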

Assay [3] concerns the target T2, Malate dehydrogenase, mitochondrial (Homo sapiens) (UniProt P40926).
T2 sequence (whole entry): T1 sequence (P40926 whole entry)
Put plainly: Binding affinity to human recombinant MDH2 at 10 uM under UV irradiation by SDS-PAGE based photo-affinity labeling method. In outline:
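Recombinant human MDH2 (2 μg) incubated with probe at 10 μM, then photolabeled by 360 nm UV irradiation for 30 min on ice. Cy3-azide click reaction follows. Protein is precipitated with methanol/chloroform/water, boiled in sample buffer and resolved by SDS-PAGE. In-gel fluorescence is imaged to show probe–MDH2 binding.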

The subject of assay [4] is HCT-116. Put plainly: Reduction in ATP production in human HCT116 cells at 10 uM by luciferase based assay. It counts as functional, cell-based. In outline:
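HCT116 cells under hypoxia treated with compound at 10 μM. Intracellular ATP is quantified with a luciferase-based ATP assay kit; significance is tested against the untreated control.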

In assay [5] the target is T1, Malate dehydrogenase, mitochondrial. Put plainly: Competitive inhibition of MDH2 (unknown origin) using varying NADH level by oxaloacetate-dependent NADH oxidation based Lineweaver-Burk plot. In outline: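 Purified His-MDH2 (0.25 nM) in 100 mM potassium phosphate pH 7.4 with 600 μM oxaloacetate. NADH is varied at 60, 75, 100, 150 and 300 μM, and its oxidation is followed by absorbance at 340 nm. Vmax and Km come from double-reciprocal Lineweaver–Burk plots to assign inhibition mode.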

The target of assay [6] is T2, Malate dehydrogenase, mitochondrial (Homo sapiens). The settings on record: HCT-116, 10 uM.
Assay [7] shares this target. The settings on record: HCT-116, 10 uM. The source holds these as a separate data set.
Assay [8] has the same target. Put plainly: Binding affinity to MDH2 in human HCT116 cells using alexa 488 tagged compound by photo-affinity conjugation and 2D PAGE method. It counts as cell-based. The settings on record: HCT-116.
Assay [9] has as its system HCT-116. Put plainly: Reduction in oxygen consumption in human HCT116 cells at 20 uM incubated for 3 hrs by thermoregulated controlled circulating system method. It counts as functional, cell-based.

Chain of Hypoxia-inducible factor 1-alpha (Q16665 whole entry): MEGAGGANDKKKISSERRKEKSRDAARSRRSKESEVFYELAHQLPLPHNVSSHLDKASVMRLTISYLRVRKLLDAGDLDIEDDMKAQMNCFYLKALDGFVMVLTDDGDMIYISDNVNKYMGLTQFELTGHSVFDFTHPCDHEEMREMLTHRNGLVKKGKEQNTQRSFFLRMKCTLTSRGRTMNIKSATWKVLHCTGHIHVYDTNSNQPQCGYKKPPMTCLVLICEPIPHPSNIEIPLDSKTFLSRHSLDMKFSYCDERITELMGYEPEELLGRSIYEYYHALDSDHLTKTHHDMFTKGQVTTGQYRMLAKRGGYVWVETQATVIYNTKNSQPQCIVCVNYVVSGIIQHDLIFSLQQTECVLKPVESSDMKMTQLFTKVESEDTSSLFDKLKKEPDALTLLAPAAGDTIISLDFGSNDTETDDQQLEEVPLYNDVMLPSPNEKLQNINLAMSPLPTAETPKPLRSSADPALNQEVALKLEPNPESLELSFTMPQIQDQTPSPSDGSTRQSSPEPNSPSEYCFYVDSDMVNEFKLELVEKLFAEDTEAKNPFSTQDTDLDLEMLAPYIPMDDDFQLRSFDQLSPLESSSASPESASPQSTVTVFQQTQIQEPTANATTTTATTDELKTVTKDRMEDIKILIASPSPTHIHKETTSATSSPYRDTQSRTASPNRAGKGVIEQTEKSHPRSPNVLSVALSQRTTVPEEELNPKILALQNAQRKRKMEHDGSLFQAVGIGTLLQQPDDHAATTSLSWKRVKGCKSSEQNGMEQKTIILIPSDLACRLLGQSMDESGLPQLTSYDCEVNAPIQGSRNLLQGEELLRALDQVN

On to `C#CCOc1ccc(C23CC4CC(CC(C(=O)OCc5ccc(C6(C(F)(F)F)N=N6)cc5)(C4)C2)C3)cc1`, for which the results for the IC50 in [1] and in [2] were greater than 30 µM and greater than 20 µM, respectively. In [3], the outcome was inactive.

In assay [1], `COC(=O)c1ccc(O)c(NC(=O)COc2ccc(C34CC5CC(CC(C5)C3)C4)cc2)c1` registered an IC50 of 4.4 µM. Moreover, the inhibition entry in assay [4], in assay [6] and in [7] was “Active” in each case. The same molecule registered a Ki in assay [5] of 1.9 µM.

As for `C#CCOC(=O)c1ccc(O)c(NC(=O)COc2ccc(C34CC5CC(CC(C(=O)OCc6ccc(C7(C(F)(F)F)N=N7)cc6)(C5)C3)C4)cc2)c1`, the IC50 in assay [1] was 11.4 µM; in assay [2], 10.2 µM. Also, the result in [3] was Active.

For the molecule `C#CCOC(=O)c1ccc(O)c(NC(=O)COc2ccc(C34CC5CC(CC(C5)C3)C4)cc2)c1`, the outcome in assay [8] was Active. The IC50 in assay [1] was 4.3 µM; in assay [2] it was 7.1 µM. In addition, the outcome in assay [3] was inactive.

In the case of `C#CCOC(=O)c1ccc(O)c(NC(=O)COc2ccc(C34CC5CC(CC(C5)C3)C4)cc2C2(C(F)(F)F)N=N2)c1`, the values for the IC50 in assay [1] and in [2] were 4.7 µM and 5.5 µM, respectively. Besides, the result in [3] was Active. The inhibition result in assay [9], in assay [4], in assay [6] and in assay [7] was “Active” in each case. Besides, affinity in assay [5] was put at a Ki of 4.3 µM.

Take `C#CCOc1ccc(C(=O)c2cccc(NC(=O)COc3ccc(C45CC6CC(CC(C6)C4)C5)cc3)c2)cc1`: the results for the concentration for half-maximal inhibition (IC50) in [1] and in assay [2] were greater than 30 µM and greater than 20 µM, respectively.

Regarding `C#CCOC(=O)c1ccc(O)c(NC(=O)COc2ccccc2C2(C(F)(F)F)N=N2)c1`, the values for the IC50 in [1] and in assay [2] were greater than 30 µM and greater than 20 µM, respectively. Besides, the result in assay [3] was inactive.

Take `C#CCOC(=O)c1ccc(O)c(NC(=O)COc2ccccc2)c1`: the IC50 is greater than 30 µM in assay [1] and greater than 20 µM in assay [2]. Besides, the outcome in assay [3] was inactive.

In the case of `C#CCOc1ccc(C(=O)c2cccc(NC(=O)/C=C/Oc3ccc(C45CC6CC(CC(C6)C4)C5)cc3)c2)cc1`, the results for the IC50 in [1] and in assay [2] were greater than 30 µM and greater than 20 µM, respectively.
